Source: PubChem BioAssay
Shown are actives, neighbours in structure and some others; about 3.1% of the full set was active somewhere.
hERG protect: hERG rescue from dofetilide block, primary screen, cell-based, CHO-hERG, FluxOR thallium flux, dofetilide IC70; Voltage-gated inwardly rectifying potassium channel KCNH2 (Homo sapiens), Q12809; dofetilide IC70 present; activation (rescue from dofetilide block), less the hit threshold, % at 10 µM; 310,000 tested, 0.51% active;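 active = activation above the mean of controls blocked by dofetilide plus 5 SD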;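 note: thallium influx through hERG after potassium depolarization seen as dye fluorescence rise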
KCNQ1 inh: inhibitors of human KCNQ1 channel, primary screen, cell-based, thallium flux, high-throughput; Potassium voltage-gated channel subfamily KQT member 1 (Homo sapiens), P51787; CHO-K1 KCNQ1, FluxOR thallium flux fluorescence; active compounds read high; B-score at 10 µM; 310,000 tested, 1.3% active;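 active = compounds whose thallium flux B-score, printed positive for inhibition, exceeds three library SD while starting fluorescence stays within three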;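 note: channel opened by potassium depolarization with thallium stimulus after 20 min compound exposure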
KCNK9 inh: KCNK9 potassium channel inhibitors, primary screen, HEK293 cells, thallium flux. Potassium channel subfamily K member 9 (Homo sapiens), Q9NPC2. B-score at 10 µM. AID 488922, 2010. FluxOR thallium flux fluorescence; active compounds read low. 310,000 tested, 1.2% active;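 active = ratio B-score over 3 SD below the library mean, with starting fluorescence within 5 SD of its mean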;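 note: negative B-score means less thallium flux so channel inhibition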
Target sequence (Q9NPC2 whole entry, looked up): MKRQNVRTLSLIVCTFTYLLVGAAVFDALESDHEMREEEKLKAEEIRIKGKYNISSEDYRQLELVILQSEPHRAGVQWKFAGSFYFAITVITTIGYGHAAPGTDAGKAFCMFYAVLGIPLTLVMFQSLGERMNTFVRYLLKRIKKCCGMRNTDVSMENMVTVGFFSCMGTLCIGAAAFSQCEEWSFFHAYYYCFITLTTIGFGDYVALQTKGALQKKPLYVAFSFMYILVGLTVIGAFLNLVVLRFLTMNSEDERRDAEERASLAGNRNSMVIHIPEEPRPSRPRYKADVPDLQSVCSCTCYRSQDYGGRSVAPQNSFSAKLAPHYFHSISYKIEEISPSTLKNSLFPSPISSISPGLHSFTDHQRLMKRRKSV
KCNK3 inh: human KCNK3 channel inhibitors, primary screen, CHO cells, FluxOR thallium flux, B-score; 340,000 tested, 0.84% active; FluxOR fluorescence; active compounds read low; AID 602410, 2012; B-score at 10 µM;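 active = B-score under library mean minus 4 SD, starting fluorescence ratio at most library mean plus 5 SD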;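 note: more negative B-score means stronger inhibition of thallium flux through KCNK3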
KCNQ1 act: potentiators or activators of KCNQ1 channel, primary screen, cell-based, thallium flux, high-throughput | Potassium voltage-gated channel subfamily KQT member 1 (Homo sapiens), P51787 | CHO-K1 KCNQ1, thallium flux FluxOR fluorescence; active compounds read high | B-score at 10 µM | 310,000 tested, 0.35% active;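 active = fluorescence ratio B-score, a plate-corrected score, at least three library SD, with initial intensity B-score within 5 SD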
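assay system = KCNQ1-transfected CHO-K1 cells | medium = assay buffer with matched DMSO | probe or stimulus = depolarizing K+/Tl+ stimulus, K2SO4 and Tl2SO4 each 12.5 mM in 5x stock | dosing = single dose | incubation = dye 90 min, compound 20 min, room temperature | detection = kinetic FluxOR fluorescence, 10 s baseline plus 110 s post-stimulus | evaluation = ratio B score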
Large screens that a line does not name were inactive.

CCCCn1c(NC(=O)c2ccc(Br)o2)c(S(=O)(=O)c2ccccc2)c2nc3ccccc3nc21	KCNQ1 inh 12
COc1cccc(/C=N/n2c(SC)nnc2-c2ccccc2)c1OC	none
Cc1cc(NC(=S)Nc2ccccc2)ccc1Br	none
Cn1ccnc1SCC(=O)Nc1cccc2ccccc12	none
O=C(COc1ccc(C(=O)c2ccc(F)cc2)cc1)Nc1cccc(S(=O)(=O)N2CCOCC2)c1	none (no result: hERG protect, KCNQ1 inh, KCNK9 inh, KCNQ1 act)
CCN(c1ccccc1)S(=O)(=O)c1ccc(Oc2ccccc2)c(N)c1	none (no result: hERG protect, KCNQ1 inh, KCNK9 inh, KCNQ1 act)
CCc1nnc(NC(=O)COc2ccc3c(c2)OCO3)s1	none
COc1ccc(C)cc1NC(=S)NNC(=O)c1ccccc1Cl	none (no result: hERG protect, KCNQ1 inh, KCNK9 inh, KCNQ1 act)
CC(C)NC(=O)[C@H](CSCc1ccccc1)N1Cc2ccccc2C1=O	none
Cc1ccc(C2=NN(C(=O)CCCC(=O)O)C(c3ccc4c(c3)OCO4)C2)cc1 (stereo unspecified)	hERG protect 5.5
CCCOc1ccc(NC(=O)CC2C(=O)N(Cc3ccccc3)C(=S)N2Cc2cccs2)cc1 (stereo unspecified)	KCNQ1 inh 6
O=C(NCc1ccccn1)c1cc(-c2ccc(Cl)cc2)oc1C(F)(F)F	KCNK9 inh -7.4
O=[N+]([O-])c1ccc(CNc2cccc(Cl)c2)s1	KCNQ1 inh 6
CC(=O)Nc1nc(S(=O)(=O)c2ccc(C)cc2)c(Cl)s1	none
COc1ccc2c3c(c(=O)oc2c1OCC(N)=O)CCCC3	none
CCOC(=O)c1ccc(Oc2cc(C)nc(SC)n2)cc1	hERG protect 5.5
COC(=O)c1nc2cc3c(cc2c(C)c1C(=O)OC)OCO3	none
CCN(C(=O)COC(=O)CCCc1c[nH]c2ccccc12)c1c(N)n(Cc2ccccc2)c(=O)[nH]c1=O	none (no result: hERG protect, KCNQ1 inh, KCNK9 inh, KCNQ1 act)
CCCCCCn1c(N(CC)CC)nc2c1c(=O)[nH]c(=O)n2C	none
S=c1nc[nH]c2c1cnn2-c1ccccc1	KCNQ1 act 19
O=C(CSc1ncnc2c1cnn2-c1ccccc1)Nc1ccc2c(c1)OCO2	none
CC1=CC(=O)N(c2cccc(C(F)(F)F)c2)C1c1ccc(Cl)cc1 (stereo unspecified)	KCNK9 inh -7.67
S=C(Nc1ccc(Nc2ccccc2)cc1)Nc1ccccn1	KCNK9 inh -7.1
O=C(CN1C(=O)NC2(CCCC2)C1=O)Nc1cc(C(F)(F)F)ccc1N1CCCCC1	none
CS(=O)(=O)c1cccc(NC(=O)C2CCCN2S(=O)(=O)c2ccc(F)cc2)c1 (stereo unspecified)	none
O=c1c2cc(Br)ccc2nc(-c2ccc(Cl)cc2)n1O	hERG protect 35, KCNQ1 act 104
c1ccc(NC2=NCCN2CC2CCCC2)cc1	hERG protect 4.9
COc1ccc(N=Nc2ccc(O)c3ncccc23)cc1	none
CCn1c(SCC(N)=O)nc2c(c1=O)C1(CCCC1)Cc1ccccc1-2	KCNK9 inh -6.7
O=C1CC(NS(=O)(=O)c2cc(F)ccc2F)CN1c1ccc2c(c1)OCCO2 (stereo unspecified)	none
COc1cc([N+](=O)[O-])cc(/C=C2/SC(=S)N(Cc3ccccc3)C2=O)c1O	KCNQ1 inh 9
Cc1ccc(Cn2c(O)c(N=NC(=S)Nc3ccccc3F)c3ccccc32)cc1	hERG protect 18
N#Cc1nc(COc2ccc(Cl)cc2)oc1N1CCCCCC1	KCNK3 inh -8.72 (no result: hERG protect, KCNQ1 inh, KCNK9 inh, KCNQ1 act)
O=C(Nc1ccc(NC(=O)C2CC2)nc1)c1cccnc1	hERG protect 4.9
COc1ccc(N2CCN(C(=O)COC(=O)c3c(-c4ccccc4)noc3C)CC2)cc1	none (no result: hERG protect, KCNQ1 inh, KCNK9 inh, KCNQ1 act)
